Data as given in ChEMBL document CHEMBL1212767, “In vitro and in vivo activities of 1-hydroxy-2-alkyl-4(1H)quinolone derivatives against Toxoplasma gondii” (Antimicrob Agents Chemother, 2010).
Active and inactive are the calls of the source. The rule behind the calls is not given here.

What was measured:
Toxoplasma gondii [1] = test: Antimicrobial activity against Toxoplasma gondii type 1 RH strain infected in human foreskin fibroblasts monolayer assessed as inhibition of parasite replication at 1 uM after 24 hrs by phase-contrast microscopy; type: functional
Procedure, shortened: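 Confluent human foreskin fibroblast monolayers infected with RH tachyzoites, then exposed to compound (top concentration 1 μM) or DMSO control for 24 h. Read-out was the average number of parasites per vacuole-type count, relative to control.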

Toxoplasma gondii [2] = test: Antimicrobial activity against GFP-expressing Toxoplasma gondii type 1 RH strain ip infected in NMRI mouse assessed as decrease in parasite DNA level in liver at 32 mg/kg, ip administered 3 days postinfection for 5 days by quantitative PCR analysis; type: functional, organism-based; set-up: dose 32 mg/kg
Procedure, shortened: (§1)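 Same i.p.-infected NMRI model and dosing regimen; liver and lung collected on day 8. Parasite DNA was quantified by qPCR targeting the T. gondii cryptic gene, using 250 ng total DNA, 2 mM MgCl2, 1 μM each primer and 0.2 μM each hybridization probe. Cycling: 50 cycles of 95°C, 52°C and 72°C. Standard curve of 250 to 2.5 pg parasite DNA run each time; crossing points by second-derivative method.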

Toxoplasma gondii [3] = test: Antimicrobial activity against Toxoplasma gondii type 1 RH strain infected in human foreskin fibroblasts monolayer assessed as inhibition of parasite replication after 24 hrs by phase-contrast microscopy; type: functional, organism-based
Toxoplasma gondii [4] = test: Antimicrobial activity against GFP-expressing Toxoplasma gondii type 1 RH strain ip infected in NMRI mouse assessed as decrease in infected peritoneal cells in peritoneal cavity lavage at 32 mg/kg, ip administered 3 days postinfection for 5 days; type: functional, organism-based; set-up: dose 32 mg/kg
Procedure, shortened: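 Female NMRI mice infected i.p. with GFP-expressing RH tachyzoites. From day 3 post-infection, drug was given i.p. at 32 mg/kg/day for 5 days. Vehicle was ethanol-DMSO (1:1), sonicated at 70°C, then diluted with an equal volume of PBS. Vehicle-treated mice served as controls. On day 8, peritoneal lavage cells were fixed in 3.7% formaldehyde, and the percentage of GFP-infected cells was measured by flow cytometry. Data pooled from three experiments.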

Toxoplasma gondii [5] = test: (§2) Antimicrobial activity against Toxoplasma gondii type 2 ME49 strain orally infected in ip dosed IRF-8 deficient mouse brain assessed as decrease in inflammatory foci administered for 5 days after 3 days post 28 day 400 mg/dl sulfadiazine dosing by quantitative PCR analysis; type: functional, organism-based
Procedure, shortened: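 Same ME49 chronic model: sulfadiazine 400 mg/dl for 28 days, then daily drug for 5 days starting 3 days after withdrawal, four mice per group, repeated three times. Brain inflammatory foci were graded as mean inflammatory scores using a previously described scoring method.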

Toxoplasma gondii [6] = test: as §2, with “Toxoplasma DNA level measured per 250 ng total DNA” for “inflammatory foci”, “analysis (Rbv = 134 +/- 226.1 pg DNA)” for “analysis”; type: functional
Procedure, shortened: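 Chronic model: mice infected with ME49; sulfadiazine 400 mg/dl given from day 2 for 28 days to allow cyst formation. Three days after withdrawal, mice received drug daily for 5 days, in groups of four, repeated three times. On day 39, brain parasite load was measured by qPCR as pg T. gondii DNA per 250 ng total DNA.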

Toxoplasma gondii [7] = test: Antimicrobial activity against GFP-expressing Toxoplasma gondii type 1 RH strain ip infected in NMRI mouse assessed as decrease in parasite DNA level in lungs at 32 mg/kg, ip administered 3 days postinfection for 5 days by quantitative PCR analysis; type: functional, organism-based; set-up: dose 32 mg/kg; procedure, shortened: as §1

Compound	inhibition at 1 µM (Toxoplasma gondii [1]) [%]	Activity (Toxoplasma gondii [2])	IC50 (Toxoplasma gondii [3]) [nM]	Activity (Toxoplasma gondii [4])	Activity (Toxoplasma gondii [5])	Activity (Toxoplasma gondii [6]) [pg]	Activity (Toxoplasma gondii [7])	inhibition (Toxoplasma gondii [3])
CCCCCCCCCCCCc1c(C)n(O)c2ccc(OCCN(C)C)cc2c1=O	38	–	–	–	–	–	–	–
CCCCCCCCCCCCc1cc(=O)c2ccccc2n1O	–	Active	4.2	Active	–	–	–	–
O=C1C(O)=C([C@H]2CC[C@H](c3ccc(Cl)cc3)CC2)C(=O)c2ccccc21 [ATOVAQUONE]	–	Active	–	–	Active	0.8	Active	–
CCCCCCCCCCCCc1c(C)c(=O)c2ccccc2n1O [COMPOUND A]	–	Active	0.4	Active	Active	–	–	–
CCCCCCCCCCCCc1c(C)n(O)c2ccccc2c1=O	–	Active	0.8	Active	Active	6.7	Active	–
CCCCCCCCCCCCc1cc(=O)c2cc(OCCN(C)C)ccc2n1O	–	–	–	–	–	–	–	inactive
